Data from ChEMBL document CHEMBL4602731, “A γ-Lactam Siderophore Antibiotic Effective against Multidrug-Resistant Gram-Negative Bacilli” (J Med Chem, 2020).
≈ marks a conversion by molar mass, not a printed value.

Legend:
[1] = Inhibition of Acinetobacter baumanni PBP3 assessed as reduction in fluorescence intensity of bocillin labeled protein by SDS-PAGE analysis; parameters: species or system Acinetobacter baumannii
[2] = Substrate activity at OXA-23 (unknown origin) assessed as compound hydrolysis at 100 uM by diode array spectrophotometry; assay type: ADME; settings: bacteria
[3] = Half life CD1 mouse liver microsomes; assay type: ADME, Microsome
[4] = Substrate activity at IMP-1 (unknown origin) assessed as Kcat for compound hydrolysis by diode array spectrophotometry; assay type: ADME; settings: bacteria
Escherichia coli = assay: Antimicrobial activity against Escherichia coli clinical isolates by standard broth microdilution method; assay type: functional
[5] = molecular target: Penicillin-binding protein 3 (Pseudomonas aeruginosa) (UniProt Q51504); assay: Stabilization of Pseudomonas aeruginosa PBP3 assessed as increase in melting temperature at 1 mM by DSF thermal shift assay
Chain of Penicillin-binding protein 3 (Pseudomonas aeruginosa) (Q51504 as listed by the source): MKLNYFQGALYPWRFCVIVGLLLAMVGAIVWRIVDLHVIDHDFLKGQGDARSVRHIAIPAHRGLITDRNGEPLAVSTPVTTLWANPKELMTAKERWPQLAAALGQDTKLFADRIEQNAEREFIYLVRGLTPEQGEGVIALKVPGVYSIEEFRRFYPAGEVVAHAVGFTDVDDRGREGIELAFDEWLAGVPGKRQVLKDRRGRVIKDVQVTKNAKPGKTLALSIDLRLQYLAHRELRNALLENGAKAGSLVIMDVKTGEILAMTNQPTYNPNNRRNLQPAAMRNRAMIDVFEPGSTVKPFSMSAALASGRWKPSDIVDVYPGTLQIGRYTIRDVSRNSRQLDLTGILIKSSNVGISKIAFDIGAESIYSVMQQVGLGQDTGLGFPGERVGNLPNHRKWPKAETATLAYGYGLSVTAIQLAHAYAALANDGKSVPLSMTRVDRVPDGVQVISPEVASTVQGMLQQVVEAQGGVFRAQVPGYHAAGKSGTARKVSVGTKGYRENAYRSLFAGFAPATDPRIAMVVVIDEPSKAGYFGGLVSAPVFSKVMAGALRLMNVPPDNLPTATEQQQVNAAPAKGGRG

[6] = molecular target: Prostaglandin G/H synthase 1 (Homo sapiens) (UniProt P23219); assay: Inhibition of COX1 (unknown origin) at 30 uM relative to control
Chain of Prostaglandin G/H synthase 1 (Homo sapiens) (P23219 whole entry): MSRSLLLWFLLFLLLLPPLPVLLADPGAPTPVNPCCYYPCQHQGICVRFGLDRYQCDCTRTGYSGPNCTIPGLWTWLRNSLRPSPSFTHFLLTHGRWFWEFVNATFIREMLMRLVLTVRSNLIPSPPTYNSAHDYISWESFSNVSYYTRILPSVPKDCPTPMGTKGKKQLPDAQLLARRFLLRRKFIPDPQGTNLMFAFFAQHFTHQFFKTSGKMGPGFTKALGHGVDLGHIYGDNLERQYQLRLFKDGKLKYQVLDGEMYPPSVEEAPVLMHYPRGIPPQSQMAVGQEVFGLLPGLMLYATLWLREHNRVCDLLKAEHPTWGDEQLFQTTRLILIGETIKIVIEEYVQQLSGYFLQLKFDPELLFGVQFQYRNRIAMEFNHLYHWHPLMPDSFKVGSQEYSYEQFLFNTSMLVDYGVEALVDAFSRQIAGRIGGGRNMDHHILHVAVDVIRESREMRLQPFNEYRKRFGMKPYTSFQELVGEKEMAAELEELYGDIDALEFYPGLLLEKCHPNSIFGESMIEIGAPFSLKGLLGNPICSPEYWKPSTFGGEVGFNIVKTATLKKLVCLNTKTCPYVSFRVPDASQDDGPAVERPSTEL
In short: (§1)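 Safety panel of 44 enzymes, receptors and channels, with compound tested at 30 μM. Percent inhibition is measured.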

[7] = Half life in CD1 mouse at 50 mg/kg, iv after 2 hrs by HPLC-MS/MS analysis; assay type: ADME, organism-based; settings: in vivo
In short: (§2)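 CD-1 mice, single IV dose of 50 mg/kg, parallel sampling in groups of 24 animals. Blood is taken by cardiac puncture under isoflurane into lithium heparin or K2EDTA tubes and spun at 2500 × g for 15 min at 4 °C. Plasma is precipitated with acetonitrile and run on HPLC-MS/MS against a spiked-plasma calibration curve with internal standard. Parameters come from noncompartmental analysis.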

Pseudomonas aeruginosa [8] = assay: Antimicrobial activity against Pseudomonas aeruginosa PAO1 in presence of 10 ug/ml iron by standard broth microdilution method; assay type: functional
In short: (§3)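 MICs by CLSI broth microdilution, inoculum 6 × 10^4 CFU/mL, in cation-adjusted Mueller–Hinton broth iron-depleted with cation-exchange resin (reported to leave 0.02 μg/mL iron). Soluble iron added back; total media iron expected 0.02, 0.12, 1.02 and 10.02 μg/mL.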

Pseudomonas aeruginosa [9] = assay: Antimicrobial activity against Pseudomonas aeruginosa PAO1 in presence of 0.1 ug/ml iron by standard broth microdilution method; assay type: functional
In short: (§4)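 CLSI broth microdilution in iron-depleted cation-adjusted Mueller–Hinton broth, made by cation-exchange resin treatment, with an inoculum of 6 × 10^4 CFU/mL. For the iron series, soluble iron is added to the depleted medium. Total iron in the tested media is expected to be 0.02, 0.12, 1.02 and 10.02 μg/mL.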

[10] = Substrate activity at OXA-24 (unknown origin) assessed as compound hydrolysis at 100 uM by diode array spectrophotometry; assay type: ADME; settings: bacteria
Cytochrome P450 = assay: Inhibition of CYP450 (unknown origin) at 30 uM; assay type: ADME, protein assay; settings: human
[11] = Half life human liver microsomes; assay type: ADME, Microsome
[12] = Substrate activity at KPC-2 (unknown origin) assessed as compound hydrolysis at 100 uM by diode array spectrophotometry; assay type: ADME; settings: bacteria
Pseudomonas aeruginosa [13] = assay: Antimicrobial activity against Pseudomonas aeruginosa PAO1 in presence of 1 ug/ml iron by standard broth microdilution method; assay type: functional; in short: as §3
[14] = Substrate activity at IMP-1 (unknown origin) assessed as Kcat/Km ratio for compound hydrolysis by diode array spectrophotometry; assay type: ADME; settings: bacteria
[15] = Stability in pH 7.5 phosphate buffer assessed as compound hydrolysis after 2 weeks at room temperature; assay type: physicochemical; settings: read-out: Drug degradation
Klebsiella pneumoniae = assay: Antimicrobial activity against Klebsiella pneumoniae clinical isolates by standard broth microdilution method; assay type: functional
[16] = Initial drug concentration in CD1 mouse at 50 mg/kg, iv after 2 hrs by HPLC-MS/MS analysis; assay type: ADME, organism-based; settings: in vivo; in short: as §2
Pseudomonas aeruginosa [17] = assay: Antimicrobial activity against Pseudomonas aeruginosa clinical isolate in absence of iron by standard broth microdilution method
[18] = molecular target: Penicillin-binding protein 3 (Pseudomonas aeruginosa, UniProt Q51504); assay: Inhibition of Pseudomonas aeruginosa PBP3 assessed as reduction in fluorescence intensity of bocillin labeled protein pre-incubated for 20 mins before bocillin addition by SDS-PAGE analysis
Chain of Penicillin-binding protein 3 (Q51504 whole entry): as the sequence (Q51504 as listed by the source) above

[19] = AUC (infinity) in CD1 mouse at 50 mg/kg, iv after 2 hrs by HPLC-MS/MS analysis; assay type: ADME, organism-based; parameters: dose 50 mg/kg, route intravenous, time infinity; settings: in vivo; in short: as §2
Pseudomonas aeruginosa [20] = assay: Antimicrobial activity against Pseudomonas aeruginosa clinical isolates by standard broth microdilution method; assay type: functional
[21] = AUClast in CD1 mouse at 50 mg/kg, iv after 2 hrs by HPLC-MS/MS analysis; assay type: ADME, organism-based; parameters: time < 2 hr, dose 50 mg/kg, route intravenous; settings: in vivo; in short: as §2
[22] = Substrate activity at PER-2 (unknown origin) assessed as compound hydrolysis at 100 uM by diode array spectrophotometry; assay type: ADME; settings: bacteria
[23] = Substrate activity at NDM-1 (unknown origin) assessed as Kcat/Km ratio for compound hydrolysis by diode array spectrophotometry; assay type: ADME; settings: bacteria
In short: (§5)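 The compound is the substrate, in molar excess for pseudo-first-order conditions. Hydrolysis is followed spectrophotometrically at Δε336 = −5500 M−1 cm−1 in a 1 cm quartz cuvette.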

Hepatocyte = assay: Toxicity in human primary hepatocytes at 100 uM incubated for 72 hrs; assay type: cell-based
In short: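 Primary human hepatocytes exposed to compound at a maximum of 100 μM for 72 h.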

[24] = Solubility in pH 7.5 phosphate buffer by nephelometry; assay type: physicochemical
In short: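 Solubility in pH 7.5 phosphate buffer, measured by nephelometry.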

Pseudomonas aeruginosa [25] = assay: Antimicrobial activity against Pseudomonas aeruginosa clinical isolate in presence of 10 ug/ml iron by standard broth microdilution method
[26] = molecular target: Penicillin-binding protein 3 (Pseudomonas aeruginosa) (UniProt Q51504); assay: Stabilization of Pseudomonas aeruginosa PBP3 assessed as melting temperature at 1 mM by DSF thermal shift assay (reference value: 44.1 +/- 0.14 degC)
In short: (§6)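 Ligand at […], ceftazidime at 0.2 mM as positive control; no-ligand control with 1% DMSO. Derivative of fluorescence change plotted against temperature.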

[27] = Substrate activity at VIM-2 (unknown origin) assessed as Kcat/Km ratio for compound hydrolysis by diode array spectrophotometry; assay type: ADME; settings: bacteria
[28] = Plasma concentration CD1 mouse at 50 mg/kg, iv after 2 hrs by HPLC-MS/MS analysis; assay type: ADME, organism-based; in short: as §2
[29] = molecular target: Voltage-gated inwardly rectifying potassium channel KCNH2 (Homo sapiens, UniProt Q12809); assay: Binding affinity to human ERG at 30 uM
Chain of Voltage-gated inwardly rectifying potassium channel KCNH2 (Q12809 whole entry): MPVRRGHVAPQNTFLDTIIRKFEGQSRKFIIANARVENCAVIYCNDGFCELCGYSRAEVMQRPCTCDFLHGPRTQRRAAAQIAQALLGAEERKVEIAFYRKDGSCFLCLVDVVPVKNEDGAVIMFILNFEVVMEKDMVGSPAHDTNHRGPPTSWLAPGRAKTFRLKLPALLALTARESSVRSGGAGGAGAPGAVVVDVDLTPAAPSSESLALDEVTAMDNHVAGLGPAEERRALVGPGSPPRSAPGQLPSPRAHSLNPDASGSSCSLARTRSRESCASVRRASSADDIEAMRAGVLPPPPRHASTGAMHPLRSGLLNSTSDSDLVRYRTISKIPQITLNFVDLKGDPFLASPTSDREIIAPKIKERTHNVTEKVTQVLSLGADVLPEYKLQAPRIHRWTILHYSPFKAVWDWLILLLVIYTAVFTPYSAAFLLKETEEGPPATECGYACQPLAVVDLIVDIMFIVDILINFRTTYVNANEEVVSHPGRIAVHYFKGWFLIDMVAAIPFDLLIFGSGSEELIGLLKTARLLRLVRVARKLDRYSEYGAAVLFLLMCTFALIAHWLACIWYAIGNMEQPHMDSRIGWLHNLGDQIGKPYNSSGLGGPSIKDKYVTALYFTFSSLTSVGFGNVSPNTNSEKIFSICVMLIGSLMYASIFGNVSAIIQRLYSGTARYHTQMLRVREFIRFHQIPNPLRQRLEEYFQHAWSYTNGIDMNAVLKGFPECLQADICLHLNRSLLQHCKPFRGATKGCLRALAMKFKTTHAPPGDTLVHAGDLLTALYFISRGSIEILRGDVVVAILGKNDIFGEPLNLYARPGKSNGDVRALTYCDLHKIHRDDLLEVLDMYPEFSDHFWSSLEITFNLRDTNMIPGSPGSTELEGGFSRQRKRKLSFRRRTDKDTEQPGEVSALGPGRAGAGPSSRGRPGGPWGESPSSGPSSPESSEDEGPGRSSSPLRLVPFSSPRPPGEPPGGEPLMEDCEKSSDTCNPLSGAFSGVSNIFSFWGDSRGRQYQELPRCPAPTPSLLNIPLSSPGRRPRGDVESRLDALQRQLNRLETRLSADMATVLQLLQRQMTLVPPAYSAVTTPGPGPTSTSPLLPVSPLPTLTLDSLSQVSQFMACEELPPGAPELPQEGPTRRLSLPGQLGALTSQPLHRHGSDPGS

[30] = Volume of distribution at steady state in CD1 mouse at 50 mg/kg, iv after 2 hrs by HPLC-MS/MS analysis; assay type: ADME, organism-based; settings: in vivo; in short: as §2
[31] = Substrate activity at NDM-1 (unknown origin) assessed as Kcat for compound hydrolysis by diode array spectrophotometry; assay type: ADME; settings: bacteria; in short: as §5
[32] = molecular target: cGMP-inhibited 3',5'-cyclic phosphodiesterase 3A (Homo sapiens) (UniProt Q14432); assay: Inhibition of PDE3A (unknown origin) at 30 uM relative to control; in short: as §1
Chain of cGMP-inhibited 3',5'-cyclic phosphodiesterase 3A (Homo sapiens) (Q14432 whole entry): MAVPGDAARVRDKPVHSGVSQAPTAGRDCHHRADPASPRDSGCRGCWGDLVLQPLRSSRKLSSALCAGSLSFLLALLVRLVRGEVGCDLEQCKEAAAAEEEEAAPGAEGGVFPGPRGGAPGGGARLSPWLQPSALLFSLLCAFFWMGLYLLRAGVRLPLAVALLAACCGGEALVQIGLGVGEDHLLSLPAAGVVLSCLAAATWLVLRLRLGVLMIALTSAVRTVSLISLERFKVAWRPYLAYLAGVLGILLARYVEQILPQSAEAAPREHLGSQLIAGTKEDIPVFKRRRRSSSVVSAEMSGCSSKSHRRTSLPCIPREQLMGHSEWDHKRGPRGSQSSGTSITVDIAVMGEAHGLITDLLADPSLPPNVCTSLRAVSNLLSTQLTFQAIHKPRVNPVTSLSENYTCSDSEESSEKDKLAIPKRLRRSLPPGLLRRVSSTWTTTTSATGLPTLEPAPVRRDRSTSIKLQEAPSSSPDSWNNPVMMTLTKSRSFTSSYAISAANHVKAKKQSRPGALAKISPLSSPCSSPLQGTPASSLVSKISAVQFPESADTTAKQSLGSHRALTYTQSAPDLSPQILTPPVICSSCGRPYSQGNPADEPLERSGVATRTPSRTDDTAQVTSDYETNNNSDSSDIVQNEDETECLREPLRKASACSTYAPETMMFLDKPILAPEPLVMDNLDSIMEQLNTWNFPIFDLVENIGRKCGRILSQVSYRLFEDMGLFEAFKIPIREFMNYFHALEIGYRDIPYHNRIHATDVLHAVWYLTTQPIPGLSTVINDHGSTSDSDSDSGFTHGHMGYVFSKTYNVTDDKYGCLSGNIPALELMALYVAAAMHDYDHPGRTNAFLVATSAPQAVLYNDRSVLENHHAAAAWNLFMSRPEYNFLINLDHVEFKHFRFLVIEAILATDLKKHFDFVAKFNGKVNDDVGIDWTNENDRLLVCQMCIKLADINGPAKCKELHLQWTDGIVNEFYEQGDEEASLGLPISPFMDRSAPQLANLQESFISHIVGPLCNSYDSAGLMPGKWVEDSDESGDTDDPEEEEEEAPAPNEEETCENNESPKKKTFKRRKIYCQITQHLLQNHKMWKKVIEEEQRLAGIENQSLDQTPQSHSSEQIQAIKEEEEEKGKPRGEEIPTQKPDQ

[33] = Substrate activity at VIM-2 (unknown origin) assessed as Kcat for compound hydrolysis by diode array spectrophotometry; assay type: ADME; settings: bacteria
Pseudomonas aeruginosa [34] = assay: Antimicrobial activity against Pseudomonas aeruginosa clinical isolate in presence of 1 ug/ml iron by standard broth microdilution method
[35] = AUC (extrapolated) in CD1 mouse at 50 mg/kg, iv after 2 hrs by HPLC-MS/MS analysis; assay type: ADME, organism-based; settings: in vivo; in short: as §2
[36] = molecular target: Penicillin-binding protein 3 (Pseudomonas aeruginosa) (UniProt Q51504); assay: Stabilization of Pseudomonas aeruginosa PBP3 assessed as melting temperature at 0.2 mM by DSF thermal shift assay (reference value: 44.1 +/- 0.14 degC); in short: as §6
Pseudomonas aeruginosa [37] = assay: Antimicrobial activity against Pseudomonas aeruginosa clinical isolate in presence of 0.1 ug/ml iron by standard broth microdilution method
[38] = Stability in pH 7.5 phosphate buffer assessed as compound hydrolysis measured 24 hrs after reconstitution; assay type: physicochemical; settings: read-out: Drug degradation
Pseudomonas aeruginosa [39] = assay: Antimicrobial activity against Pseudomonas aeruginosa PAO1 in absence of iron by standard broth microdilution method; assay type: functional; in short: as §4

C[C@@H](O)[C@H]1C(=O)N2C(C(=O)O)=C(S[C@@H]3CN[C@H](CNS(N)(=O)=O)C3)[C@H](C)[C@H]12 [DORIPENEM]
IC50 [1]: 2300 nM

CC(C)(O/N=C(\C(=O)N[C@H]1CN2CC(C(=O)NCCN3C(=O)c4cc(O)c(O)cc4C3=O)=C(C(=O)O)N2C1=O)c1csc(N)n1)C(=O)O
Activity [2]: Not Active | t1/2 [3]: > 60 min | Kcat [4]: 5 s⁻¹ | MIC50 (Escherichia coli): 1 µg/mL (≈ 1.46 µM) | ΔTm [5]: 7 °C | inhibition [6]: 63% | t1/2 [7]: 11 h | MIC (Pseudomonas aeruginosa [8]): > 16 µg/mL | MIC (Pseudomonas aeruginosa [9]): 2 µg/mL | Activity [10]: Not Active | inhibition (INH) (Cytochrome P450): Not Active | t1/2 [11]: > 60 min | Activity [12]: Not Active | MIC (Pseudomonas aeruginosa [13]): 16 µg/mL | Kcat/Km [14]: 0.07 µM⁻¹ s⁻¹ | degraded at 336 h [15]: 4% | MIC50 (Klebsiella pneumoniae): 1 µg/mL (≈ 1.46 µM) | C0 [16]: 200.844 µg/mL | MIC (Pseudomonas aeruginosa [17]): 0.5 µg/mL (≈ 0.728 µM) | IC50 [18]: 2500 nM | AUC [19]: 57791 ng·h/mL | MIC50 (Pseudomonas aeruginosa [20]): 1 µg/mL (≈ 1.46 µM) | MIC90 (Pseudomonas aeruginosa [20]): 8 µg/mL (≈ 11.7 µM) | AUClast [21]: 55866 ng·h/mL | Activity [22]: Not Active | Kcat/Km [23]: 0.02 µM⁻¹ s⁻¹ | Activity (Hepatocyte): Non-Toxic | solubility kinetic [24]: > 100 µM | MIC (Pseudomonas aeruginosa [25]): > 16 µg/mL | Tm [26]: 51 °C | Kcat/Km [27]: 0.02 µM⁻¹ s⁻¹ | concentration at 2 h [28]: 1400 ng/mL | Activity [29]: Not Active | Vdss [30]: 2 L/kg | Kcat [31]: 7 s⁻¹ | inhibition [32]: 66% | Kcat [33]: 20 s⁻¹ | MIC (Pseudomonas aeruginosa [34]): > 16 µg/mL | %AUCextra [35]: 3%

C[C@@H](O)[C@H]1C(=O)N2C(C(=O)O)=C(SCCN=CN)C[C@H]12 [IMIPENEM ANHYDROUS]
Kcat [4]: 36 s⁻¹ | Kcat/Km [14]: 3.2 µM⁻¹ s⁻¹ | Kcat/Km [27]: 6.7 µM⁻¹ s⁻¹ | Kcat [33]: 57 s⁻¹

CC(C)(O/N=C(\C(=O)N[C@@H]1C(=O)N2C(C(=O)[O-])=C(C[n+]3ccccc3)CS[C@H]12)c1csc(N)n1)C(=O)O [CEFTAZIDIME]
MIC50 (Escherichia coli): 2 µg/mL (≈ 3.66 µM) | MIC90 (Escherichia coli): > 16 µg/mL | MIC50 (Klebsiella pneumoniae): > 64 µg/mL | MIC90 (Klebsiella pneumoniae): > 64 µg/mL | Tm [36]: 56.5 °C | MIC (Pseudomonas aeruginosa [17]): 1 µg/mL (≈ 1.83 µM) | MIC (Pseudomonas aeruginosa [37]): 1 µg/mL | MIC50 (Pseudomonas aeruginosa [20]): 4 µg/mL (≈ 7.32 µM) | MIC90 (Pseudomonas aeruginosa [20]): > 16 µg/mL | MIC (Pseudomonas aeruginosa [25]): 1 µg/mL | MIC (Pseudomonas aeruginosa [34]): 1 µg/mL

C[C@@H](O)[C@H]1C(=O)N2C(C(=O)O)=C(S[C@@H]3CN[C@H](C(=O)N(C)C)C3)[C@H](C)[C@H]12 [MEROPENEM]
MIC50 (Escherichia coli): ≤ 1 µg/mL | MIC90 (Escherichia coli): 8 µg/mL (≈ 20.9 µM) | degraded at 24 h [38]: > 30% | MIC50 (Klebsiella pneumoniae): 16 µg/mL (≈ 41.7 µM) | MIC90 (Klebsiella pneumoniae): > 64 µg/mL | MIC50 (Pseudomonas aeruginosa [20]): 2 µg/mL (≈ 5.22 µM) | MIC90 (Pseudomonas aeruginosa [20]): > 8 µg/mL

NC(=O)[C@@H]1CC[C@@H]2CN1C(=O)N2OS(=O)(=O)O [AVIBACTAM]
MIC50 (Klebsiella pneumoniae): 0.5 µg/mL (≈ 1.89 µM) | MIC90 (Klebsiella pneumoniae): 2 µg/mL (≈ 7.54 µM) | MIC50 (Pseudomonas aeruginosa [20]): 4 µg/mL (≈ 15.1 µM) | MIC90 (Pseudomonas aeruginosa [20]): > 32 µg/mL

CC(C)(O/N=C(\C(=O)N[C@@H]1C(=O)N2C(C(=O)[O-])=C(C[N+]3(CCNC(=O)c4ccc(O)c(O)c4Cl)CCCC3)CS[C@H]12)c1csc(N)n1)C(=O)O [CEFIDEROCOL]
MIC (Pseudomonas aeruginosa [8]): 2 µg/mL | MIC (Pseudomonas aeruginosa [13]): 0.5 µg/mL | MIC (Pseudomonas aeruginosa [17]): 0.13 µg/mL (≈ 0.173 µM) | MIC (Pseudomonas aeruginosa [37]): 0.13 µg/mL | MIC (Pseudomonas aeruginosa [25]): 1 µg/mL | MIC (Pseudomonas aeruginosa [39]): 0.06 µg/mL (≈ 0.0798 µM) | MIC (Pseudomonas aeruginosa [34]): 0.25 µg/mL
